Test results from ChEMBL document CHEMBL1125523, “Novel indolodioxanes with antihypertensive effects: potent ligands for the 5-HT1A receptor” (J Med Chem, 1992).

Tests used:
[1] = biological target: T1, 5-hydroxytryptamine receptor 1A (Homo sapiens, UniProt P08908); experiment: Displacement of [3H]8-OH-DPAT from 5-hydroxytryptamine 1A receptor expressed in CHO cell membranes
T1 sequence (P08908 whole entry): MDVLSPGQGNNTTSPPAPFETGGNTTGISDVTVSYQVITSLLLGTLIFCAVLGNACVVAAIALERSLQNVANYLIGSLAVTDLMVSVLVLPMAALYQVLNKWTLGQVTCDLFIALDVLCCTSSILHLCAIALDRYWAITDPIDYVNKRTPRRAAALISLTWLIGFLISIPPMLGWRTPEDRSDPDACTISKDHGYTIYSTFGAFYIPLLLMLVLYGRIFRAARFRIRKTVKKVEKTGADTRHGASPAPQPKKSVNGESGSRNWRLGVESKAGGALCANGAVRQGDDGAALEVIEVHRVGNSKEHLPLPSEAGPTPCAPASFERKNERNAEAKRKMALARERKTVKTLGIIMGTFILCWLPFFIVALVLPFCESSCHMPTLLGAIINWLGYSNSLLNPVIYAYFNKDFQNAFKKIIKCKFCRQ
Summary of the method: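 [3H]8-OH-DPAT (164.5 Ci/mmol, 1 nM) competition on CHO membranes expressing a cloned mammalian 5-HT1A receptor. Ten drug concentrations in duplicate. IC50 from a nonlinear single-site fit, converted to Ki with Cheng–Prusoff. Ki in nM ± SEM.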

[2] = biological target: Serotonin 2 (5-HT2) receptor (Homo sapiens, UniProt P41595+P28223+P28335); experiment: Binding affinity towards 5-hydroxytryptamine 2 receptor expressed in CHO cell membranes using [3H]ketanserin (60 Ci/mmol, 1 nM)
Summary of the method: (§1)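 Competition binding on membranes from CHO cells expressing a cloned mammalian 5-HT2 receptor, with [3H]ketanserin (60 Ci/mmol, 1 nM). Ten drug concentrations run in duplicate. IC50 from a nonlinear single-site fit, converted to Ki by Cheng–Prusoff. Ki reported in nM ± SEM.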

[3] = biological target: T2, Adrenergic receptor alpha-1 (Rattus norvegicus, UniProt P15823+P23944+P43140); experiment: Binding affinity towards Alpha-1 adrenergic receptor from rat whole brain using [3H]prazosin (18.1 Ci/mmol,0.9nanoM)as radioligand
T2 sequence (P15823 whole entry): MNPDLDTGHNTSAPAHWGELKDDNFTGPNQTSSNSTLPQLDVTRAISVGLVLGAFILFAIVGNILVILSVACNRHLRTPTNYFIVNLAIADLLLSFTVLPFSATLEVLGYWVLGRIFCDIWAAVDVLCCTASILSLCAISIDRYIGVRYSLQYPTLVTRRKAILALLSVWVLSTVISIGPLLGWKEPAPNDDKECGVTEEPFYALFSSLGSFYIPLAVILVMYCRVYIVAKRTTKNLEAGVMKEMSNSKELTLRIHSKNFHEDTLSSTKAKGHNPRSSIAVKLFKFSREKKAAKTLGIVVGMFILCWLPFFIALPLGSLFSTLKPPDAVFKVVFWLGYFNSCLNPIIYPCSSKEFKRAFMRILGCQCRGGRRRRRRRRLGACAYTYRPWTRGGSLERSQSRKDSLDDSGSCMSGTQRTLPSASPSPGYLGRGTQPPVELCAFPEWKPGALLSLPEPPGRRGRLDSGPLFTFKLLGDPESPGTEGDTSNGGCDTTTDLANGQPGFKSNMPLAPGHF
T2 sequence (P23944 whole entry): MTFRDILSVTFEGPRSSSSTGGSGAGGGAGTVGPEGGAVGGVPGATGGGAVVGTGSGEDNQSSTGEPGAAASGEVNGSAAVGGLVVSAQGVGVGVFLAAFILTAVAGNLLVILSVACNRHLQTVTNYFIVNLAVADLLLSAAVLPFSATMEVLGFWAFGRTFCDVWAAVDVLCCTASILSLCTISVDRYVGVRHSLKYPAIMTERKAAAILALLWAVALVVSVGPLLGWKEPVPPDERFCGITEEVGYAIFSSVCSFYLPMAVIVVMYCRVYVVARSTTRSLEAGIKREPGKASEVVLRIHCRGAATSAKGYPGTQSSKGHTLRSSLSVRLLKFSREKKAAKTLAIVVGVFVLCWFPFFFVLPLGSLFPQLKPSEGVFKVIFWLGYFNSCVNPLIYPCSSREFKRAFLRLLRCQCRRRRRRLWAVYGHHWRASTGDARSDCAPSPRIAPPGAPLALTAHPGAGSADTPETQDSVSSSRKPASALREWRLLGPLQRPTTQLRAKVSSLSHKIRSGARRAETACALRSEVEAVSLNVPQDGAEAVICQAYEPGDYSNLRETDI
T2 sequence (P43140 whole entry): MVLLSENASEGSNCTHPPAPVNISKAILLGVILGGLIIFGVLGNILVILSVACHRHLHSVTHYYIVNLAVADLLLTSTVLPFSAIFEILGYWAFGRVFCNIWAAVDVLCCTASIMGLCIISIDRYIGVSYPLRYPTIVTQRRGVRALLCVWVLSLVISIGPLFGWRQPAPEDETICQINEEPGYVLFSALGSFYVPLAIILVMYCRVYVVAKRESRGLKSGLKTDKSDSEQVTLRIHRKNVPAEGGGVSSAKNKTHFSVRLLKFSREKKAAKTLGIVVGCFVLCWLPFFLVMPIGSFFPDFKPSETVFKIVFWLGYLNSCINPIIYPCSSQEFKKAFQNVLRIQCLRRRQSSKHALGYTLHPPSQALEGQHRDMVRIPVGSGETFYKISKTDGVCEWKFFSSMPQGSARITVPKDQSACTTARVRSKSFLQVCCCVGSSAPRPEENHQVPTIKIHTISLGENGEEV
Summary of the method: (§2)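 Rat whole-brain membranes displaced by test drug from [3H]prazosin (18.1 Ci/mmol, 0.9 nM). Ten concentrations in duplicate. IC50 by nonlinear single-site fit, then Ki via Cheng–Prusoff. Ki given in nM ± SEM.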

D(2) dopamine receptor [4] = biological target: T3, D(2) dopamine receptor (Homo sapiens, UniProt P14416); experiment: Binding affinity towards Dopamine receptor D2 from mammalian clones expressed in CHO cell membranes using 2 (86.1 Ci/mmol,1.7nanoM)as radioligand
Summary of the method: (§3)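 Cloned mammalian D2 receptor in CHO cell membranes, radioligand [3H]U-86170 (86.1 Ci/mmol, 1.7 nM). Competition over ten drug concentrations in duplicate. IC50 from a single-site nonlinear fit, with Ki by Cheng–Prusoff. Values in nM ± SEM.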

Mus musculus [5] = experiment: Result of hypothermia assay carried in Charles river CF-1 male mice at a dose of 0.01 mg/kg (s.c. administration); assay type: functional
Summary of the method: (§4)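 Male CF-1 mice (18–22 g), four per dose, individually caged. Rectal temperature (°F) taken before and 20 min after a 0.1 mL sc injection. A fall of 2 °F or more counted as a positive hypothermic response. Doses started at 30 mg/kg and were lowered by half-log steps.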

Mus musculus [6] = experiment: Result of hypothermia assay carried in Charles river CF-1 male mice at a dose of 17.3 mg/kg (s.c. administration); assay type: functional; summary of the method: as §4
D(2) dopamine receptor [7] = biological target: T3, D(2) dopamine receptor; experiment: Compound was evaluated for the binding affinity towards Dopamine receptor D2 from mammalian clones expressed in CHO cell membranes using 2 (86.1 Ci/mmol,1.7nanoM)as radioligand; summary of the method: as §3
Mus musculus [8] = experiment: Result of hypothermia assay carried in Charles river CF-1 male mice at a dose of 1.3 mg/kg (s.c. administration); assay type: functional
Summary of the method: (§5)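 CF-1 male mice (18–22 g), four per dose, caged individually. Rectal temperature (°F) taken before dosing and 20 min after. A drop of 2 °F or more counted as positive. Doses started at 30 mg/kg and fell by half-log steps until 0/4 mice responded. Route: sc, 0.1 mL; po, 0.2 mL by oral syringe. ED50 by Spearman-Kärber.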

Mus musculus [9] = experiment: Result of hypothermia assay carried in Charles river CF-1 male mice at a dose of 1.7 mg/kg (oral administration); assay type: functional; summary of the method: as §5
[10] = Compound was evaluated for the binding affinity towards 5-hydroxytryptamine 2 receptor from mammalian clones expressed in CHO cell membranes using [3H]-ketanserin as radioligand; summary of the method: as §1
[11] = biological target: T2, Adrenergic receptor alpha-1; experiment: Compound was evaluated for the binding affinity towards Alpha-1 adrenergic receptor from rat whole brain using [3H]prazosin as radioligand; summary of the method: as §2
D(2) dopamine receptor [12] = biological target: T3, D(2) dopamine receptor; experiment: Compound was evaluated for the binding affinity towards Dopamine receptor D2 from mammalian clones expressed in CHO cell membranes using [3H]U-86170 as radioligand; summary of the method: as §3
Mus musculus [13] = experiment: Result of hypothermia assay carried in Charles river CF-1 male mice at a dose of 30 mg/kg (s.c. administration); assay type: functional; summary of the method: as §4

T3 sequence (P14416 whole entry): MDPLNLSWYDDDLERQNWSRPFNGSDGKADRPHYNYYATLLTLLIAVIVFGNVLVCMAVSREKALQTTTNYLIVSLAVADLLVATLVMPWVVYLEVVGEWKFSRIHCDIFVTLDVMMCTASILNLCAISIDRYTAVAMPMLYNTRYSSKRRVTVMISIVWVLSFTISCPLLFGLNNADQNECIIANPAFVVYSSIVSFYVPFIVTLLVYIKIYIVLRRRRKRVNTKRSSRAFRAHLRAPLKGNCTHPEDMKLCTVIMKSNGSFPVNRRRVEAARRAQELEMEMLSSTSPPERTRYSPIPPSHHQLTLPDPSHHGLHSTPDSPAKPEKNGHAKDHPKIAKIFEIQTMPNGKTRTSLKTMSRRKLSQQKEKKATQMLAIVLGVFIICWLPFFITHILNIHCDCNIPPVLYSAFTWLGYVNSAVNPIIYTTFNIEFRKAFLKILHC

Compound | Ki [1] [nM] | Ki [2] [nM] | Ki [3] [nM] | Ki (D(2) dopamine receptor [4]) [nM] | other results
COC(=O)c1cc2c3c(ccc2[nH]1)OCC(CN1CCC(Nc2ccccc2)(C(N)=O)CC1)O3 (stereo unspecified) | 22 | 171 | 19.8 | > 388 | –
N#Cc1cc2c3c(ccc2[nH]1)OCC(CN1CCC2(CC1)C(=O)NCN2c1ccccc1)O3 (stereo unspecified) | 0.5 | 281 | 6 | 1.5 | Temperature decrease (Mus musculus [5]): 13 degrees F
CCCCOC(=O)c1cc2c3c(ccc2[nH]1)OCC(CN1CCC2(CC1)C(=O)NCN2c1ccccc1)O3 (stereo unspecified) | 3 | 92.6 | 39.6 | 5.7 | –
O=C(NCCCc1ccccc1)c1cc2c3c(ccc2[nH]1)OCC(CNCCCc1ccccc1)O3 (stereo unspecified) | 1.6 | 27.6 | 11.4 | 41 | –
O=C(O)c1cc2c3c(ccc2[nH]1)OCC(CN1CCC2(CC1)C(=O)NCN2c1ccccc1)O3 (stereo unspecified) | 17.8 | > 1722 | > 862 | 58 | Temperature decrease (Mus musculus [6]): 3.6 degrees F
O=C1NCN(c2ccccc2)C12CCN(CC1COc3ccc4[nH]ccc4c3O1)CC2 (stereo unspecified) | 0.4 | – | – | – | Ki (D(2) dopamine receptor [7]): 0.2 nM
O=C(OCc1ccccc1)c1cc2c3c(ccc2[nH]1)OCC(CN1CCC2(CC1)C(=O)NCN2c1ccccc1)O3 (stereo unspecified) | 1 | 143 | 30.4 | 5.8 | Temperature decrease (Mus musculus [6]): 5.6 degrees F
COC(=O)c1cc2c3c(ccc2[nH]1)OCC(CNCCCc1ccccc1)O3 (stereo unspecified) | 0.2 | 38.7 | 0.6 | 15.9 | Temperature decrease (Mus musculus [8]): 13.6 degrees F; Temperature decrease (Mus musculus [9]): 8.8 degrees F
CCOC(=O)C1CCN(CC2COc3ccc4[nH]c(C(=O)OC)cc4c3O2)CC1 (stereo unspecified) | 1.2 | 170 | 12.3 | 255 | –
COC(=O)c1cc2c3c(ccc2[nH]1)OCC(CN1CCC2(CC1)C(=O)NCN2c1ccccc1)O3 (stereo unspecified) | 0.9 | – | – | – | Ki [10]: 640 nM; Ki [11]: 11.4 nM; Ki (D(2) dopamine receptor [12]): 3.1 nM; Temperature decrease (Mus musculus [13]): 3.2 degrees F
NC(=O)c1cc2c3c(ccc2[nH]1)OCC(CN1CCC2(CC1)C(=O)NCN2c1ccccc1)O3 (stereo unspecified) | 0.3 | > 1722 | 29.4 | 1.8 | –
O=C1NCN(c2ccccc2)C12CCN(CC1COc3ccc4[nH]c(CO)cc4c3O1)CC2 (stereo unspecified) | 0.6 | > 1722 | 8.8 | 2 | –
COC(=O)c1cc2c3c(ccc2[nH]1)OCC(CN1CCC(n2c(O)nc4ccccc42)CC1)O3 (stereo unspecified) | 0.6 | 31.6 | 1.8 | 6.7 | –
